Paper PMC7678623 (Angewandte Chemie (International ed. in English), 2019)

Assays:
Assay type in all cases: cell-based
CDK4/6 = assay: Immunoblot for CDK4/6 degradation in Jurkat cells; conditions: WT Jurkat cells, 4h, Figure 3
Outline: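 Jurkat cells, which express both CDK4 and CDK6, were treated for 4h with test compound at 1 µM. The test compounds were degraders built on each of three CDK4/6 inhibitor scaffolds. CDK4 and CDK6 protein levels were then assessed by immunoblot.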

IKZF1/3 = assay: Immunoblot for IKZF1/3 degradation in Jurkat cells; conditions: 4h, Figure 3
Molt4 cells = assay: Multiplexed MS-based quantitative proteomics; conditions: 250 nM, 5h
[1] = test system: CDK4/6, IKZF1/3, phosphorylated Rb; assay: Immunoblots in Granta-519 cells; conditions: 1 µM, 1d
[2] = test system: wildtype and Crbn−/− Jurkat cells; assay: Cell cycle profile by propidium iodide staining of DNA content; conditions: 100 nM, 24h
Outline: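 Wildtype and Crbn−/− Jurkat cells were exposed to 100 nM test compound for 24h, alongside a parent CDK4/6 inhibitor and an imide CRBN ligand as comparators. Cells were stained with propidium iodide for DNA content, and cell cycle distribution was read from fluorescence histograms and then quantitated.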

Row | SMILES | CDK4 and CDK6 degradation selectivity (immunoblot) (CDK4/6) | IKZF1/3 degradation (immunoblot) (IKZF1/3) | proteome-wide degradation selectivity (Molt4 cells) | CDK4/6 and IKZF1/3 protein loss (immunoblot) [1] | CDK4 abundance change (Molt4 cells) | cell cycle effect (G1 arrest) ([2]; Crbn−/− Jurkat cells) | cell cycle effect (G1 arrest) ([2]; wildtype Jurkat cells) | levels of phosphorylated Rb (immunoblot) [1]
1 | CN(C)C(=O)c1cc2cnc(Nc3ccc(N4CCN(CCCCNC(=O)CNc5cccc6c5C(=O)N(C5CCC(=O)NC5=O)C6=O)CC4)cn3)nc2n1C1CCCC1 (centres unmarked) [BSJ-01–187] | selectively degraded CDK4 | induced degradation of IKZF1/3 |  |  |  |  |  | 
2 | CC(=O)c1c(C)c2cnc(Nc3ccc(N4CCN(CCOCCOCCOCCNC(=O)COc5cccc6c5C(=O)N(C5CCC(=O)NC5=O)C6=O)CC4)cn3)nc2n(C2CCCC2)c1=O (centres unmarked) [BSJ-03–123] | selective CDK6 degrader | none of which induced IKZF1/3 degradation | loss of CDK6, but not CDK4 or IKZF1/3 |  |  |  |  | 
3 | CC(=O)c1c(C)c2cnc(Nc3ccc(N4CCN(CCCCNC(=O)COc5cccc6c5C(=O)N(C5CCC(=O)NC5=O)C6=O)CC4)cn3)nc2n(C2CCCC2)c1=O (centres unmarked) [BSJ-03–204] | dual CDK4/6 degrader | none of which induced IKZF1/3 degradation | selective for CDK4/6 degradation | only resulted in degradation of CDK4/6 |  |  |  | 
4 | CN(C)C(=O)c1cc2cnc(Nc3ccc(N4CCN(CCCCNC(=O)COc5cccc6c5C(=O)N(C5CCC(=O)NC5=O)C6=O)CC4)cn3)nc2n1C1CCCC1 (centres unmarked) [BSJ-04–132] | selective CDK4 degrader | none of which induced IKZF1/3 degradation | its level was reduced to a greater extent than those of CDK6, IKZF1 and IKZF3 |  | ~ 1.9 fold change |  |  | 
5 | CC(=O)c1c(C)c2cnc(Nc3ccc(N4CCN(CC(=O)NCCOCCOCCOCCNc5cccc6c5C(=O)N(C5CCC(=O)NC5=O)C6=O)CC4)cn3)nc2n(C2CCCC2)c1=O (centres unmarked) [YKL-06–102] | induced selective degradation of CDK6 | induced degradation of IKZF1/3 |  |  |  |  |  | 
6 | Nc1cccc2c1CN(C1CCC(=O)NC1=O)C2=O (centres unmarked) [lenalidomide] |  |  |  |  |  | had no effect | had no effect | 
7 | CC(=O)c1c(C)c2cnc(Nc3ccc(N4CCNCC4)cn3)nc2n(C2CCCC2)c1=O [palbociclib] |  |  |  |  |  | induced profound G1 arrest in both cell lines | induced profound G1 arrest in both cell lines | reduced levels of phosphorylated Rb
